From ChEMBL document CHEMBL3397031, “Synthesis and structure-activity relationships of pyridinyl-1H-1,2,3-triazolyldihydroisoxazoles as potent inhibitors of tubulin polymerization” (Eur J Med Chem, 2015) come the findings set out here.

In one assay the test system is A549. The experiment in a line: Cytotoxicity against human A549 cells after 48 hrs by MTT assay. It counts as functional, cell-based. The conditions noted are these: A549, 48 h. Put shortly:
(§1)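 A549, HeLa and MCF7 cells were grown in DMEM with 10% FBS, and DU145 in MEM with non-essential amino acids, pyruvate, insulin and 10% FBS. Cells were plated 24 h before dosing, then exposed continuously for 48 h at 1, 10, 25 and 100 µM in triplicate wells. MTT was added for 60 min, dissolved in DMSO and read at 560 nm. IC50 was taken from dose-response curves against control, as mean ± SD of three independent experiments.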

A further assay concerns DU-145. The assay is described as follows: Cytotoxicity against human DU145 cells after 48 hrs by MTT assay. It is filed as functional, cell-based. The conditions noted are these: DU-145, 48 h. Put shortly:
as §1

The test system of a further assay is HeLa. The experiment in a line: Cytotoxicity against human HeLa cells after 48 hrs by MTT assay. It counts as functional, cell-based. An outline of the steps:
as §1

The test system of the next assay is MCF7. The assay is described as follows: Cytotoxicity against human MCF7 cells after 48 hrs by MTT assay. It counts as functional, cell-based. The settings on record: MCF7, 48 h. An outline of the steps: as §1
The next assay addresses Tubulin (Bos taurus) (UniProt Q6B856+Q862L2+Q862F3). The conditions noted are these: at 10 µM.

Take `COc1cc(C2=NOC(COCc3cn(Cc4cc(C)cnc4N4CCOCC4)nn3)C2)cc(OC)c1OC` (centres undefined): the IC50 is 45.4 µM in the assay with A549, 138 µM with DU-145, 37.3 µM in the assay with HeLa and 146 µM in the assay with MCF7. In addition, the inhibition at Tubulin (Bos taurus) is 27%.

With `COc1cc(-c2cc(COCc3cn(Cc4cc(C)cnc4N4CCSCC4)nn3)on2)cc(OC)c1OC`, the IC50 was determined as 40 µM with A549, 73.9 µM with DU-145, 53.4 µM in the assay with HeLa and 82.9 µM with MCF7. The molecule also showed an inhibition against Tubulin (Bos taurus) of 32%.

`COc1cc(COCc2cn(Cc3cc(-c4ccc(C)cc4)cnc3N3CCOCC3)nn2)cc(OC)c1OC`: the IC50 in the assay on A549 worked out at 38.5 µM; with DU-145, 34.8 µM; in the assay with HeLa, 35.8 µM; with MCF7, 51.7 µM. This molecule also had an inhibition against Tubulin (Bos taurus) of 48%.

Regarding `COc1cc(COCc2cn(Cc3cc(C)cnc3N3CCSCC3)nn2)cc(OC)c1OC`, the IC50 came to 71.5 µM with A549, 48.6 µM with DU-145, 61.8 µM in the assay with HeLa and 82.1 µM in the assay with MCF7. In addition, at Tubulin (Bos taurus), the inhibition worked out at 27%.

`COc1cc(COCc2cn(Cc3cc(-c4ccc(F)cc4)cnc3Cl)nn2)cc(OC)c1OC`: the IC50 in the assay with A549 was 50.6 µM; in the assay on DU-145 it was 38.8 µM; in the assay on HeLa it was 49.6 µM; with MCF7, 96.6 µM. In addition, the inhibition against Tubulin (Bos taurus) is 41%.

`COc1cc(-c2cc(COCc3cn(Cc4cc(-c5ccccc5)cnc4N4CCOCC4)nn3)on2)cc(OC)c1OC`: the half-maximal inhibitory concentration (IC50) in the assay with A549 came to 39.2 µM; in the assay with DU-145, 54 µM; in the assay with HeLa it was 39.4 µM; with MCF7 it was 63.4 µM. In addition, the inhibition against Tubulin (Bos taurus) turned out to be 27%.

Regarding `COc1cc(COCc2cn(Cc3cc(-c4ccccc4)cnc3Cl)nn2)cc(OC)c1OC`, the half-maximal inhibitory concentration (IC50) in the assay on A549 is 62.6 µM; in the assay on DU-145, 45.5 µM; in the assay on HeLa, 41.9 µM; with MCF7 it was 86.7 µM. Besides, the inhibition against Tubulin (Bos taurus) was determined as 18%.

`COc1cc(C2=NOC(COCc3cn(Cc4cc(C)cnc4N4CCSCC4)nn3)C2)cc(OC)c1OC` (centres undefined): the half-inhibitory concentration (IC50) stood at 45.6 µM in the assay with A549, 29.4 µM with DU-145, 41 µM with HeLa and 45.1 µM in the assay with MCF7. On Tubulin (Bos taurus), the inhibition was 38%.

As for `COc1cc(C2=NOC(COCc3cn(Cc4cc(C)cnc4Cl)nn3)C2)cc(OC)c1OC` (centres undefined), the half-inhibitory concentration (IC50) in the assay on A549 came to 37.7 µM; in the assay on DU-145, 58.9 µM; in the assay with HeLa, 50.5 µM; in the assay with MCF7, 85.5 µM. The same molecule showed an inhibition at Tubulin (Bos taurus) of 53%.

For the molecule `COc1cc(C2=NOC(COCc3cn(Cc4cc(-c5ccccc5)cnc4N4CCSCC4)nn3)C2)cc(OC)c1OC` (centres undefined), the IC50 stood at 31.5 µM in the assay on A549, 34.5 µM in the assay with DU-145, 29.2 µM with HeLa and 45 µM in the assay with MCF7. Further, at Tubulin (Bos taurus), the inhibition came out at 50%.

`COc1cc(C2=NOC(COCc3cn(Cc4cc(-c5ccc(C)cc5)cnc4N4CCOCC4)nn3)C2)cc(OC)c1OC` (centres undefined): the IC50 in the assay on A549 was determined as 39.6 µM; in the assay with DU-145 it was 49.7 µM; in the assay with HeLa, 38.7 µM; in the assay with MCF7, 59.6 µM. Further, at Tubulin (Bos taurus), the inhibition was 27%.

With `COc1cc(COCc2cn(Cc3cc(-c4ccccc4)cnc3N3CCOCC3)nn2)cc(OC)c1OC`, the IC50 with A549 amounted to 84 µM; with DU-145, 70.3 µM; in the assay with HeLa, 85.1 µM; in the assay with MCF7, 97.6 µM. The inhibition on Tubulin (Bos taurus) is 16%.

Regarding `COc1cc(COCc2cn(Cc3cc(C)cnc3Cl)nn2)cc(OC)c1OC`, the half-maximal inhibitory concentration (IC50) was found to be 41.9 µM with A549, 34.8 µM in the assay with DU-145, 264 µM in the assay on HeLa and 67.4 µM in the assay on MCF7. The molecule also showed an inhibition on Tubulin (Bos taurus) of 24%.

Take `COc1cc2c(c(OC)c1OC)-c1ccc(OC)c(=O)cc1[C@@H](NC(C)=O)CC2` [COLCHICINE]: the concentration for half-maximal inhibition (IC50) is 0.12 µM with A549, 0.69 µM in the assay on DU-145, 0.54 µM in the assay on HeLa and 0.07 µM with MCF7.
